Test results taken from ChEMBL document CHEMBL5058577, “EUbOPEN Chemogenomics Library 2 (Multiplex)” (2022).

Tested on: Fibroblast
Experiment: Multiplex assay against human fibroblast
Type: toxicity, cell-based
How it was run: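 Hoechst33342, BioTracker Green Microtubule Cytoskeleton Dye, MitoTracker Red and Annexin V Alexa Fluor 680 were added to live cells at seeding, and imaging on a CQ1 microscope at 37°C and 5% CO2 followed compound addition. Gating by CellPathfinder machine learning separated cells into Hoechst high-intensity objects or normal cells, then normal cells into healthy, pyknosed or fragmented nuclei, then pyknosed cells into mitotic or apoptotic. Per cents of healthy-nucleus cells are reported for the tubulin, mitochondrial-mass and membrane-permeability phenotypes.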

[1] = 12 h, 1 µM, compound concentration 1 uM, replicate 1
[2] = 12 h, 1 µM, compound concentration 1 uM, replicate 2
[3] = 12 h, 10 µM, compound concentration 10 uM, replicate 1
[4] = 12 h, 10 µM, compound concentration 10 uM, replicate 2
[5] = 24 h, 1 µM, compound concentration 1 uM, replicate 1
[6] = 24 h, 1 µM, compound concentration 1 uM, replicate 2
[7] = 24 h, 10 µM, compound concentration 10 uM, replicate 1
[8] = 24 h, 10 µM, compound concentration 10 uM, replicate 2
[9] = 48 h, 1 µM, compound concentration 1 uM, replicate 1
[10] = 48 h, 1 µM, compound concentration 1 uM, replicate 2
[11] = 48 h, 10 µM, compound concentration 10 uM, replicate 1
[12] = 48 h, 10 µM, compound concentration 10 uM, replicate 2

`Cc1ccc(C(C)(O)c2nc3ccccc3s2)c(C)c1` (stereo not given) was tested, and the “Population Apoptotic (%)” value [1] was 50%, the “Population Fragmented Nuclei (%)” value [1] was 8% and the “Population Healthy Nuclei (%)” value [1] was 78%. For the same molecule, the “Population Hoechst High Intensity Objects (%)” value [1] was 0%, the “Population Membrane Permeable-Phenotype (%)” value [1] was 0% and the “Population Mitochondria Different-Phenotype (%)” value [1] was 5%. For the same molecule, the “Population Mitotic Cells (%)” value [1] was 50%, the “Population Normal (%)” value [1] was 99% and the “Population Pyknosed Nuclei (%)” value [1] was 12%. The “Population Tubulin-Different-Phenotype (%)” value [1] was 29%, the “Total Cell Count” value [1] was 125 and the “Population Apoptotic (%)” value [2] was 44%. For the same molecule, the “Population Fragmented Nuclei (%)” value [2] was 22%, the “Population Healthy Nuclei (%)” value [2] was 48% and the “Population Hoechst High Intensity Objects (%)” value [2] was 5%. For the same molecule, the “Population Membrane Permeable-Phenotype (%)” value [2] was 3%, the “Population Mitochondria Different-Phenotype (%)” value [2] was 6% and the “Population Mitotic Cells (%)” value [2] was 56%. The “Population Normal (%)” value [2] was 95%, the “Population Pyknosed Nuclei (%)” value [2] was 29% and the “Population Tubulin-Different-Phenotype (%)” value [2] was 36%. For the same molecule, the “Total Cell Count” value [2] was 180, the “Population Apoptotic (%)” value [3] was 44% and the “Population Fragmented Nuclei (%)” value [3] was 11%. For the same molecule, the “Population Healthy Nuclei (%)” value [3] was 72%, the “Population Hoechst High Intensity Objects (%)” value [3] was 1% and the “Population Membrane Permeable-Phenotype (%)” value [3] was 0%. For the same molecule, the “Population Mitochondria Different-Phenotype (%)” value [3] was 5%, the “Population Mitotic Cells (%)” value [3] was 56% and the “Population Normal (%)” value [3] was 98%. The “Population Pyknosed Nuclei (%)” value [3] was 16%, the “Population Tubulin-Different-Phenotype (%)” value [3] was 24% and the “Total Cell Count” value [3] was 153. For the same molecule, the “Population Apoptotic (%)” value [4] was 22%, the “Population Fragmented Nuclei (%)” value [4] was 31% and the “Population Healthy Nuclei (%)” value [4] was 43%. For the same molecule, the “Population Hoechst High Intensity Objects (%)” value [4] was 7%, the “Population Membrane Permeable-Phenotype (%)” value [4] was 15% and the “Population Mitochondria Different-Phenotype (%)” value [4] was 6%. For the same molecule, the “Population Mitotic Cells (%)” value [4] was 77%, the “Population Normal (%)” value [4] was 92% and the “Population Pyknosed Nuclei (%)” value [4] was 25%. For the same molecule, the “Population Tubulin-Different-Phenotype (%)” value [4] was 60%, the “Total Cell Count” value [4] was 149 and the “Population Apoptotic (%)” value [5] was 31%. For the same molecule, the “Population Fragmented Nuclei (%)” value [5] was 13%, the “Population Healthy Nuclei (%)” value [5] was 73% and the “Population Hoechst High Intensity Objects (%)” value [5] was 0%. For the same molecule, the “Population Membrane Permeable-Phenotype (%)” value [5] was 2%, the “Population Mitochondria Different-Phenotype (%)” value [5] was 7% and the “Population Mitotic Cells (%)” value [5] was 68%. For the same molecule, the “Population Normal (%)” value [5] was 99%, the “Population Pyknosed Nuclei (%)” value [5] was 13% and the “Population Tubulin-Different-Phenotype (%)” value [5] was 22%. The “Total Cell Count” value [5] was 139, the “Population Apoptotic (%)” value [6] was 47% and the “Population Fragmented Nuclei (%)” value [6] was 25%. The “Population Healthy Nuclei (%)” value [6] was 54%, the “Population Hoechst High Intensity Objects (%)” value [6] was 5% and the “Population Membrane Permeable-Phenotype (%)” value [6] was 11%. For the same molecule, the “Population Mitochondria Different-Phenotype (%)” value [6] was 5%, the “Population Mitotic Cells (%)” value [6] was 52% and the “Population Normal (%)” value [6] was 94%. The “Population Pyknosed Nuclei (%)” value [6] was 20%, the “Population Tubulin-Different-Phenotype (%)” value [6] was 43% and the “Total Cell Count” value [6] was 173. For the same molecule, the “Population Apoptotic (%)” value [7] was 55%, the “Population Fragmented Nuclei (%)” value [7] was 13% and the “Population Healthy Nuclei (%)” value [7] was 74%. The “Population Hoechst High Intensity Objects (%)” value [7] was 4%, the “Population Membrane Permeable-Phenotype (%)” value [7] was 3% and the “Population Mitochondria Different-Phenotype (%)” value [7] was 6%. The “Population Mitotic Cells (%)” value [7] was 44%, the “Population Normal (%)” value [7] was 95% and the “Population Pyknosed Nuclei (%)” value [7] was 12%. The “Population Tubulin-Different-Phenotype (%)” value [7] was 24%, the “Total Cell Count” value [7] was 152 and the “Population Apoptotic (%)” value [8] was 38%. The “Population Fragmented Nuclei (%)” value [8] was 27%, the “Population Healthy Nuclei (%)” value [8] was 46% and the “Population Hoechst High Intensity Objects (%)” value [8] was 6%. For the same molecule, the “Population Membrane Permeable-Phenotype (%)” value [8] was 12%, the “Population Mitochondria Different-Phenotype (%)” value [8] was 9% and the “Population Mitotic Cells (%)” value [8] was 61%. For the same molecule, the “Population Normal (%)” value [8] was 93%, the “Population Pyknosed Nuclei (%)” value [8] was 25% and the “Population Tubulin-Different-Phenotype (%)” value [8] was 61%. For the same molecule, the “Total Cell Count” value [8] was 143, the “Population Apoptotic (%)” value [9] was 33% and the “Population Fragmented Nuclei (%)” value [9] was 16%. The “Population Healthy Nuclei (%)” value [9] was 73%, the “Population Hoechst High Intensity Objects (%)” value [9] was 4% and the “Population Membrane Permeable-Phenotype (%)” value [9] was 0%. The “Population Mitochondria Different-Phenotype (%)” value [9] was 3%, the “Population Mitotic Cells (%)” value [9] was 66% and the “Population Normal (%)” value [9] was 95%. The “Population Pyknosed Nuclei (%)” value [9] was 9%, the “Population Tubulin-Different-Phenotype (%)” value [9] was 16% and the “Total Cell Count” value [9] was 129. The “Population Apoptotic (%)” value [10] was 50%, the “Population Fragmented Nuclei (%)” value [10] was 28% and the “Population Healthy Nuclei (%)” value [10] was 57%. For the same molecule, the “Population Hoechst High Intensity Objects (%)” value [10] was 3%, the “Population Membrane Permeable-Phenotype (%)” value [10] was 5% and the “Population Mitochondria Different-Phenotype (%)” value [10] was 6%. For the same molecule, the “Population Mitotic Cells (%)” value [10] was 50%, the “Population Normal (%)” value [10] was 96% and the “Population Pyknosed Nuclei (%)” value [10] was 14%. The “Population Tubulin-Different-Phenotype (%)” value [10] was 39%, the “Total Cell Count” value [10] was 174 and the “Population Apoptotic (%)” value [11] was 53%. The “Population Fragmented Nuclei (%)” value [11] was 22%, the “Population Healthy Nuclei (%)” value [11] was 68% and the “Population Hoechst High Intensity Objects (%)” value [11] was 7%. The “Population Membrane Permeable-Phenotype (%)” value [11] was 2%, the “Population Mitochondria Different-Phenotype (%)” value [11] was 6% and the “Population Mitotic Cells (%)” value [11] was 46%. For the same molecule, the “Population Normal (%)” value [11] was 92%, the “Population Pyknosed Nuclei (%)” value [11] was 9% and the “Population Tubulin-Different-Phenotype (%)” value [11] was 27%. The “Total Cell Count” value [11] was 156, the “Population Apoptotic (%)” value [12] was 43% and the “Population Fragmented Nuclei (%)” value [12] was 34%. For the same molecule, the “Population Healthy Nuclei (%)” value [12] was 53%, the “Population Membrane Permeable-Phenotype (%)” value [12] was 7% and the “Population Mitochondria Different-Phenotype (%)” value [12] was 7%. The “Population Mitotic Cells (%)” value [12] was 56%, the “Population Pyknosed Nuclei (%)” value [12] was 12% and the “Population Tubulin-Different-Phenotype (%)” value [12] was 64%. The “Total Cell Count” value [12] was 143.
